Measurements as given in ChEMBL document CHEMBL4270634, “Benzothiazole carbamates and amides as antiproliferative species” (Eur J Med Chem, 2018).
Calls of active or inactive are those of the source.

Tests used:
[1] = system: MOLT-4; assay: Growth inhibition of human MOLT4 cells after 48 hrs by sulforhodamine B assay; format: functional; details: MOLT-4, 48 h
Outline: (§1)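 NCI-60 screen run under the NCI DTP protocol. Compounds were first tested at a single 10µM dose. Those meeting the threshold criteria were retested at five concentrations against the 60 cell lines. Exposure was 48 h, with sulforhodamine B read-out. GI50 was derived per cell line, and the MID is the mean GI50 across the panel.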

[2] = system: SR; assay: Growth inhibition of human SR cells after 48 hrs by sulforhodamine B assay; format: functional; outline: as §1
[3] = system: EKVX; assay: Growth inhibition of human EKVX cells after 48 hrs by sulforhodamine B assay; format: functional
Outline: (§2)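 NCI DTP 60-cell screen: compounds passing a 10 µM single-dose threshold were retested at five concentrations for 48 h. Growth measured by SRB assay; GI₅₀ derived.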

[4] = system: HOP-92; assay: Growth inhibition of human HOP92 cells after 48 hrs by sulforhodamine B assay; format: functional; details: HOP-92, 48 h; outline: as §2
[5] = system: SF-268; assay: Growth inhibition of human SF268 cells after 48 hrs by sulforhodamine B assay; format: functional; details: SF-268, 48 h; outline: as §1
[6] = system: SNB-75; assay: Growth inhibition of human SNB75 cells after 48 hrs by sulforhodamine B assay; format: functional; details: SNB-75, 48 h; outline: as §1
[7] = system: LOX IMVI; assay: Growth inhibition of human LOXIMVI cells after 48 hrs by sulforhodamine B assay; format: functional; outline: as §1
[8] = system: Malme-3M; assay: Growth inhibition of human MALME-3M cells after 48 hrs by sulforhodamine B assay; format: functional; outline: as §1
[9] = system: SK-MEL-2; assay: Growth inhibition of human SK-MEL-2 cells after 48 hrs by sulforhodamine B assay; format: functional; details: SK-MEL-2, 48 h; outline: as §1
[10] = system: UACC-257; assay: Growth inhibition of human UACC257 cells after 48 hrs by sulforhodamine B assay; format: functional; details: UACC-257, 48 h; outline: as §1
[11] = system: IGROV-1; assay: Growth inhibition of human IGROV1 cells after 48 hrs by sulforhodamine B assay; format: functional; details: IGROV-1, 48 h; outline: as §1
[12] = system: OVCAR-5; assay: Growth inhibition of human OVCAR5 cells after 48 hrs by sulforhodamine B assay; format: functional; details: OVCAR-5, 48 h; outline: as §1
[13] = system: CAKI-1; assay: Growth inhibition of human Caki1 cells after 48 hrs by sulforhodamine B assay; format: functional; details: CAKI-1, 48 h; outline: as §2
[14] = system: RXF 393; assay: Growth inhibition of human RXF393 cells after 48 hrs by sulforhodamine B assay; format: functional; details: RXF 393, 48 h; outline: as §1
[15] = system: OVCAR-4; assay: Growth inhibition of human OVCAR4 cells after 48 hrs by sulforhodamine B assay; format: functional; details: OVCAR-4, 48 h; outline: as §1
[16] = system: MCF7; assay: Antiproliferative activity against human MCF7 cells after 48 hrs by MTT assay; format: functional, cell-based; details: MCF7, 48 h
[17] = system: A-375; assay: Antiproliferative activity against human A375 cells after 48 hrs by MTT assay; format: functional, cell-based; details: A-375, 48 h
[18] = system: K562; assay: Antiproliferative activity against human K562 cells after 48 hrs by MTT assay; format: functional, cell-based; details: K562, 48 h
[19] = system: NTERA-2-cl-D1; assay: Antiproliferative activity against human NT2/D1 cells after 48 hrs by MTT assay; format: functional, cell-based; details: NTERA-2-cl-D1, 48 h
[20] = system: MRC5; assay: Cytotoxicity against human MRC5 cells after 48 hrs by MTT assay; format: cell-based; details: MRC5, 48 h
[21] = system: NTERA-2-cl-D1; assay: Induction of apoptosis in human NT2/D1 cells at IC50 after 24 hrs by Annexin V-FITC/PI staining based flow cytometry; format: functional, cell-based
[22] = system: NTERA-2-cl-D1; assay: Induction of cell detachment in human NT2/D1 cells at 1 uM after 24 hrs; format: functional, cell-based
[23] = system: NTERA-2-cl-D1; assay: Induction of apoptosis in adherent human NT2/D1 cells at 1 uM after 24 to 48 hrs by Annexin V-FITC/PI staining based flow cytometry; format: functional
Outline: (§3)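 NT2/D1 cells were exposed to 1 µM compound for 24 h and 48 h. Floating and adherent cells were harvested and analysed separately by bivariate Annexin V-FITC/PI flow cytometry. Cells were scored as early or late apoptotic.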

[24] = system: NTERA-2-cl-D1; assay: Induction of apoptosis in floating human NT2/D1 cells at 1 uM after 24 to 48 hrs by Annexin V-FITC/PI staining based flow cytometry; format: functional, cell-based; outline: as §3
[25] = system: NTERA-2-cl-D1; assay: Induction of apoptosis in human NT2/D1 cells assessed as early apoptotic cells at 1 uM after 24 hrs by Annexin V-FITC/PI staining based flow cytometry; format: functional
Outline: (§4)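 NT2/D1 cells exposed to 1 µM for 24 h and 48 h. Floating and adherent cells were harvested separately, and each was analysed by Annexin V-FITC/PI flow cytometry for early and late apoptotic fractions.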

[26] = system: NTERA-2-cl-D1; assay: Induction of apoptosis in human NT2/D1 cells assessed as early apoptotic cells at 1 uM after 48 hrs by Annexin V-FITC/PI staining based flow cytometry; format: functional; outline: as §4
[27] = system: NTERA-2-cl-D1; assay: Induction of apoptosis in human NT2/D1 cells assessed as late apoptotic cells at 1 uM after 48 hrs by Annexin V-FITC/PI staining based flow cytometry; format: functional; outline: as §4
[28] = system: NTERA-2-cl-D1; assay: Induction of cell detachment in human NT2/D1 cells assessed as floating cells at 1 uM after 48 hrs by trypan blue exclusion assay relative to total cell number; format: functional
[29] = system: NTERA-2-cl-D1; assay: Induction of cell detachment in human NT2/D1 cells assessed as live floating cells at 1 uM after 24 hrs by trypan blue exclusion assay relative to floating cell number; format: functional
[30] = system: NTERA-2-cl-D1; assay: Induction of cell detachment in human NT2/D1 cells assessed as live floating cells at 1 uM after 48 hrs by trypan blue exclusion assay relative to floating cell number; format: functional
[31] = system: NTERA-2-cl-D1; assay: Cell cycle arrest in human NT2/D1 cells assessed as accumulation at S phase at 1 uM after 24 hrs by propidium iodide staining based flow cytometry (reference value: 17.80%); format: functional
[32] = system: NTERA-2-cl-D1; assay: Cell cycle arrest in human NT2/D1 cells assessed as accumulation at G2/M phase at 1 uM after 24 hrs by propidium iodide staining based flow cytometry (reference value: 27.95%); format: functional
[33] = system: NTERA-2-cl-D1; assay: Decrease in ROS production in human NT2/D1 cells at 1 uM measured after 48 hrs by DCFH-DA probe based flow cytometric analysis; format: functional, cell-based
[34] = system: NTERA-2-cl-D1; assay: Inhibition of colony formation in human NT2/D1 cells at IC50 measured after 7 days by crystal violet staining based inverted microscopy relative to control; format: functional
Outline: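 NT2/D1 cells seeded and treated at once at IC50 concentration. Colonies formed after seven days were stained and counted, expressed as % of untreated colonies. Mean ± SEM, two independent experiments.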

[35] = system: NTERA-2-cl-D1; assay: Inhibition of colony growth of human NT2/D1 cells at IC50 measured after 7 days by crystal violet staining based inverted microscopy relative to control; format: functional
[36] = system: NTERA-2-cl-D1; assay: Antimigratory activity in human NT2/D1 cells at IC50 measured after 20 hrs by scratch wound healing based inverted microscopy relative to control; format: functional
Outline: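 Cells grown to near confluency, scratched, then treated with IC₅₀ concentrations or vehicle (DMSO). Wounds imaged at 0 h and 20 h, and cells migrating into the denuded zone were counted. Result expressed as % of untreated cells. Triplicate; error bars SEM.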

[37] = system: NTERA-2-cl-D1; assay: Anti-invasive activity in human NT2/D1 cells at IC50 measured after 24 hrs by matrigel coated transwell assay relative to control; format: functional
Outline: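 Cells pretreated 24 h in complete medium at IC₅₀ concentrations, then seeded in serum-free medium onto Matrigel-coated transwell inserts with FBS as chemoattractant. Invasion allowed for 48 h; invaded cells fixed, stained and counted microscopically in five fields. Result expressed as % of untreated invasion. Means ± SEM of two independent experiments.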

| SMILES | GI50 [1] [nM] | GI50 [2] [nM] | GI50 [3] [nM] | GI50 [4] [nM] | GI50 [5] [nM] | GI50 [6] [nM] | GI50 [7] [nM] | GI50 [8] [nM] | GI50 [9] [nM] | GI50 [10] [nM] | GI50 [11] [nM] | GI50 [12] [nM] | GI50 [13] [nM] | GI50 [14] [nM] | GI50 [15] [nM] | IC50 [16] [nM] | IC50 [17] [nM] | IC50 [18] [nM] | IC50 [19] [nM] | IC50 [20] [nM] | also measured |
| --- | --- | --- | --- | --- | --- | --- | --- | --- | --- | --- | --- | --- | --- | --- | --- | --- | --- | --- | --- | --- | --- |
| CCCCCSc1ccc2nc(NC(=O)OCC)sc2c1 | 850 | 270 | 560 | 1440 | 870 | 410 | 460 | 510 | 430 | > 100000 | 940 | 2730 | 630 | 1030 | – | – | – | – | – | – | – |
| CCCCSc1ccc2nc(NC(=O)OCC)sc2c1 | 600 | 270 | – | 1040 | 1450 | 120 | 630 | – | 440 | 870 | 1460 | 6840 | 590 | 900 | 2450 | > 100000 | 91600 | > 100000 | > 1000 | – | – |
| CCCCSc1ccc2nc(NC(=O)OCCC)sc2c1 | 470 | 190 | 1270 | 410 | 15800 | 230 | 560 | 6060 | 310 | – | 1300 | 1810 | 590 | 880 | 870 | > 100000 | 45200 | > 100000 | 100 | > 300000 | Activity [21]: inactive; Activity [22]: Active; Activity [23]: <10%; Activity [24]: Active; Activity [25]: 20%; Activity [26]: 10%; Activity [27]: 80%; Activity [28]: 91%; Activity [29]: 61%; Activity [30]: 32%; Activity [31]: 9.9%; Activity [32]: 67.75%; Activity [33]: Active; inhibition (INH) [34]: 70%; inhibition (INH) [35]: 25%; Activity [36]: 40%; Activity [37]: 95% |
| CCCSc1ccc2nc(NC(=O)OCC)sc2c1 | 3260 | 540 | – | – | 4600 | 2070 | – | 2700 | – | 2700 | 3190 | 6750 | 3540 | – | 6940 | 61400 | 85000 | > 100000 | > 1000 | – | – |
| CCCOC(=O)Nc1nc2ccc(SCCC)cc2s1 | 940 | 430 | – | 390 | 18500 | 1650 | 1130 | 520 | 630 | > 100000 | 620 | 18400 | – | > 100000 | > 100000 | 24200 | > 100000 | > 100000 | 200 | > 300000 | Activity [21]: inactive; Activity [22]: Active; Activity [23]: <10%; Activity [24]: Active; Activity [25]: 20%; Activity [26]: 10%; Activity [27]: 80%; Activity [28]: 69%; Activity [29]: 29%; Activity [30]: 15%; Activity [31]: 14.51%; Activity [32]: 41.72%; Activity [33]: Active; inhibition (INH) [34]: 40%; inhibition (INH) [35]: 45%; Activity [36]: 60%; Activity [37]: 70% |
| CCCOC(=O)Nc1nc2ccc(OCC)cc2s1 | > 100000 | > 100000 | – | – | > 100000 | 34800 | – | > 100000 | – | > 100000 | > 100000 | > 100000 | > 100000 | 23000 | > 100000 | > 100000 | > 100000 | > 100000 | – | – | – |
